Data: ChEMBL document CHEMBL1137633, “2,N6-disubstituted adenosine analogs with antitrypanosomal and antimalarial activities” (Antimicrob Agents Chemother, 2007)
pEC50, pIC50, pKi: −log10 of the molar value. Calls of active or inactive are those of the source. The calls are words filed in the database; no cut-off is given here.

Key:
[1] = system: Trypanosoma cruzi; assay: Trypanocidal activity against Trypanosoma cruzi Tulahuen C4 trypomastigotes infected in mouse macrophage by reporter dye assay; assay type: functional, organism-based
[2] = system: Leishmania donovani; assay: Antileishmanial activity against Leishmania donovani MHOMET-67/L82 amastigotes infected in mouse macrophage by reporter dye assay; assay type: functional, organism-based
[3] = system: Trypanosoma brucei rhodesiense; assay: Trypanocidal activity against Trypanosoma brucei rhodesiense STIB 900 […] by reporter dye assay; assay type: functional, organism-based
[4] = system: Plasmodium falciparum; assay: Antiplasmodial activity against chloroquine and pyrimethamine-resistant Plasmodium falciparum K1 […] by reporter dye assay; assay type: functional, organism-based
[5] = system: L6; assay: Cytotoxicity against rat L6 cells; assay type: cell-based
[6] = Cytotoxicity against HEK293T cells after 16 hrs by alamar blue staining; assay type: cell-based; conditions: Homo sapiens, HEK-293T
How it was run: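 HEK 293T cells were seeded at 3×10^4/well in DMEM with 10% newborn bovine serum, 2 mM L-glutamax and 1% penicillin-streptomycin, and left to adhere for 3 h at 37°C under 5% CO2. Medium with serial drug dilutions (500 to 0.24 μM in the added medium) was then given for 16 h. Resazurin followed for a further 24 h, read by fluorescence (ex 530/em 590 nm). IC50 values came from ≥3 independent experiments.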

[7] = system: Trypanosoma brucei brucei; assay: Inhibition of Trypanosoma brucei brucei 427 P1 transporter-mediated [3H]adenosine uptake by fluid scintillation counting in presence of 100 uM adenine
[8] = Inhibition of Trypanosoma brucei brucei 427 P2 transporter-mediated [3H]adenosine uptake by fluid scintillation counting in presence of 100 uM inosine
[9] = Inhibition of [3H]hypoxanthine uptake at Trypanosoma brucei brucei 427 H2 transporter expressed in human erythrocytes by fluid scintillation counting; assay type: cell-based
[10] = system: Trypanosoma brucei brucei; assay: Trypanostatic activity against Trypanosoma brucei brucei s427 by alamar blue fluorescent dye assay; assay type: functional; conditions: read-out: ED50 (the source's name)
[11] = system: Trypanosoma brucei brucei; assay: Trypanocidal activity against Trypanosoma brucei brucei s427 by alamar blue fluorescent dye assay; assay type: functional; conditions: read-out: ED50 (the source's name)
[12] = system: Leishmania major; assay: Leishmanistatic activity against Leishmania major promastigotes by alamar blue fluorescent dye assay; assay type: functional; conditions: read-out: ED50 (the source's name)
[13] = system: Leishmania major; assay: Leishmanicidal activity against Leishmania major promastigotes by alamar blue fluorescent dye assay; assay type: functional; conditions: read-out: ED50 (the source's name)
[14] = system: Leishmania mexicana; assay: Antiprotozoal activity against axenic Leishmania mexicana amastigotes by alamar blue fluorescent dye assay; assay type: functional, organism-based

Row | Compound | pIC50 [1] | pIC50 [2] | pIC50 [3] | pIC50 [4] | pIC50 [5] | further results
1 | OC[C@H]1O[C@@H](n2cnc3c(Nc4ccccc4)nc(NCCC4CNc5ccccc54)nc32)[C@H](O)[C@@H]1O (stereo partly drawn) | > 4.52 | > 4.52 | 4.73 | 5.26 | 4.88 | –
2 | OC[C@H]1O[C@@H](n2cnc3c(NCc4cccc(I)c4)nc(NCCOCc4ccccc4)nc32)[C@H](O)[C@@H]1O | > 4.52 | > 4.52 | 4.57 | < 5.00 | – | –
3 | COc1nc(NCCC(c2ccccc2)c2ccccc2)c2ncn([C@@H]3O[C@H](CO)[C@@H](O)[C@H]3O)c2n1 | > 4.52 | > 4.52 | 4.44 | < 5.00 | – | –
4 | OC[C@H]1O[C@@H](n2cnc3c(Nc4ccccc4)nc(NC4CCCC4)nc32)[C@H](O)[C@@H]1O | > 4.52 | > 4.52 | 5.69 | 5.22 | 4.44 | –
5 | OC[C@H]1O[C@@H](n2cnc3c(NC4CCCC4)nc(NC4CC4)nc32)[C@H](O)[C@@H]1O | – | – | 5.84 | < 5.00 | – | pIC50 [6]: < 3.30
6 | OC[C@H]1O[C@@H](n2cnc3c(NCCC4CNc5ccccc54)nc(NCCC4CNc5ccccc54)nc32)[C@H](O)[C@@H]1O (stereo partly drawn) | – | – | 4.58 | 5.61 | – | –
7 | COc1nc(Nc2ccccc2)c2ncn([C@@H]3O[C@H](CO)[C@@H](O)[C@H]3O)c2n1 | > 4.52 | > 4.52 | 4.08 | < 5.00 | – | –
8 | COc1nc(NC2CCCC2)c2ncn([C@@H]3O[C@H](CO)[C@@H](O)[C@H]3O)c2n1 | > 4.52 | > 4.52 | 4.48 | < 5.00 | 4.29 | –
9 | OC[C@H]1O[C@@H](n2cnc3c(NCCC(c4ccccc4)c4ccccc4)nc(NC4CCCC4)nc32)[C@H](O)[C@@H]1O | > 4.52 | > 4.52 | 5.10 | 5.48 | – | –
10 | OC[C@H]1O[C@@H](n2cnc3c(NCc4cccc(I)c4)nc(NCCc4cnc[nH]4)nc32)[C@H](O)[C@@H]1O | > 4.52 | > 4.52 | 4.37 | < 5.00 | – | –
11 | OC[C@H]1O[C@@H](n2cnc3c(NC4CCCCCC4)nc(NC4CCCCCC4)nc32)[C@H](O)[C@@H]1O | – | – | 4.53 | 5.31 | – | –
12 | CCCNc1nc(NCCc2ccccc2)c2ncn([C@@H]3O[C@H](CO)[C@@H](O)[C@H]3O)c2n1 | > 4.52 | > 4.52 | 4.85 | < 5.00 | < 3.70 | –
13 | COc1nc(NCc2cccc(I)c2)c2ncn([C@@H]3O[C@H](CO)[C@@H](O)[C@H]3O)c2n1 | > 4.52 | > 4.52 | 4.57 | < 5.00 | – | –
14 | Nc1ncnc2c1ncn2[C@H]1C[C@H](O)[C@@H](CO)O1 [DEOXYADENOSINE] | – | – | – | – | – | inhibition [7]: inactive; pKi [8]: 6.64
15 | OC[C@H]1O[C@@H](n2cnc3c(NC4CCCC4)nc(NCCc4cnc[nH]4)nc32)[C@H](O)[C@@H]1O | > 4.52 | > 4.52 | 4.42 | < 5.00 | – | –
16 | OC[C@H]1O[C@@H](n2cnc3c(NC4CCCC4)nc(NCCC4CNc5ccccc54)nc32)[C@H](O)[C@@H]1O (stereo partly drawn) | > 4.52 | > 4.52 | 4.68 | < 5.00 | 4.32 | –
17 | OC[C@H]1O[C@@H](n2cnc3c(NCCC(c4ccccc4)c4ccccc4)nc(NCCOCc4ccccc4)nc32)[C@H](O)[C@@H]1O | > 4.52 | > 4.52 | 4.56 | 5.51 | – | –
18 | c1nc2nc(NC3CCCC3)nc(NC3CCCC3)c2[nH]1 | – | – | – | – | – | pKi [9]: 4.48; pEC50 [10]: 7.59; pEC50 [11]: 4.63; pEC50 [12]: 7.82; pEC50 [13]: 4.82; pIC50 [14]: 4.82
19 | OC[C@H]1O[C@@H](n2cnc3c(NC4CCCCC4)nc(NC4CCCCC4)nc32)[C@H](O)[C@@H]1O | – | – | 5.14 | 5.02 | – | –
20 | Nc1nc(N)nc(Nc2ccc([As]3SCC(CO)S3)cc2)n1 (stereo not drawn) [MELARSOPROL] | > 4.52 | > 4.52 | 8.25 | – | – | –
21 | C[C@@H]1CC[C@H]2[C@@H](C)C(=O)O[C@@H]3O[C@@]4(C)CC[C@@H]1[C@]32OO4 [ARTEMISININ] | – | – | – | 6.70 | – | –
22 | OC[C@H]1O[C@@H](n2cnc3c(Nc4ccccc4)nc(NCCOCc4ccccc4)nc32)[C@H](O)[C@@H]1O | > 4.52 | > 4.52 | 5.07 | 5.13 | 4.27 | –
23 | CCCCCNc1nc(NCCCCC)c2ncn([C@@H]3O[C@H](CO)[C@@H](O)[C@H]3O)c2n1 | > 4.52 | > 4.52 | 5.19 | < 5.00 | < 3.70 | –
